Screens: PubChem, several laboratories
In the library only some 2.1% were active in any assay of this set; here they are far more common.
Hck Nef HTS: inhibitors of human Hck kinase activated by Nef. P08631. Recombinant Hck-YEEI plus Nef, Z-Lyte FRET kinase assay. inhibition, % at 20 µM. 220,000 compounds, 0.68% hits;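 active means Hck-Nef kinase inhibition above about 50%, limit read from the data; inactive means inhibition below that limit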
Runt-SMMHC FRET: blocks binding of human RUNX1 Runt domain to CBFb-SMMHC; Q01196+Q13951; Cerulean-Runt/Venus-CBFb-SMMHC FRET ratio 530/480, 1 h; inhibition, % at 20 µM; 220,000 compounds, 0.74% hits;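 active means mean inhibition across duplicate retests at 20 µM reaching about 50%, limit read from the data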;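 further: inhibitors lower the FRET ratio by blocking Runt binding to CBFb-SMMHC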
Target sequence (Q01196 whole entry, looked up, the tested form may be a part): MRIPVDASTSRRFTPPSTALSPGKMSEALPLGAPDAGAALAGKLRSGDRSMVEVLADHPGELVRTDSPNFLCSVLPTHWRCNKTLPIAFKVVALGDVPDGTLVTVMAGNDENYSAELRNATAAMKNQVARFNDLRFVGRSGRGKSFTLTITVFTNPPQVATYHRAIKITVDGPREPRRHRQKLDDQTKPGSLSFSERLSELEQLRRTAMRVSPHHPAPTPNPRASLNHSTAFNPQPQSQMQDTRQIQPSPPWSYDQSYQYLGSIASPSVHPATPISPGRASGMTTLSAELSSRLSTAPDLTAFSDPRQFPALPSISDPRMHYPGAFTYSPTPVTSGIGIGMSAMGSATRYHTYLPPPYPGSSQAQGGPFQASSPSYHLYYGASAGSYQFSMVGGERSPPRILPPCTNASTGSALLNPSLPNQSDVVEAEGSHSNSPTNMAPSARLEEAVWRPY
Target sequence (Q13951 whole entry, looked up, the tested form may be a part): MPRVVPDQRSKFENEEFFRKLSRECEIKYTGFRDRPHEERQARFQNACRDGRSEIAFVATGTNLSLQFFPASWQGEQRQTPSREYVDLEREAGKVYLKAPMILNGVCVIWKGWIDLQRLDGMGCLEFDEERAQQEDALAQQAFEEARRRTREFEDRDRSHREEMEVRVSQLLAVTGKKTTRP
RanGTP-Impb inh: inhibitors of RanGTP-importin-beta interaction, primary screen, biochemical, FRET, CFP-Ran, YFP-importin-beta, homogeneous | cell-free CFP-Ran/YFP-importin-beta FRET ratio | inhibition, % (no concentration beside the values) | 300,000 compounds, 1.1% hits | AID 2216;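 active means more than half of the replicate wells show a fall in the fluorescence ratio signal beyond about 16%, limit read from the data, passing the limit was not always enough; inconclusive means exactly half of the replicate wells pass the set limit; inactive means fewer than half of replicates pass the limit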
L929 necroptosis: blocks zVAD induced death of L929 cells. L929 zVAD necroptosis rescue, ATP luminescence, 24 h; with zVAD 60 µM. viability rescue, % at 10 µM. 220,000 compounds, 0.38% hits;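 active means activation, scaled between plate controls, above about 75%, limit read from the data; inactive means activation under that limit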
TNF death inh: blocks TNF-alpha induced death of Jurkat FADD-/- cells. Jurkat FADD-/- TNF necroptosis rescue, ATP luminescence, 24 h; 0 = TNF only, 100 = no-TNF cells. activation (protection from cell death), % at 10 µM. 220,000 compounds, 0.068% hits. AID 463075;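 active means activation, meaning protection from cell death, of at least 50% relative to plate controls; inactive means activation below 50%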;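 further: necroptosis triggered by 40 ng/mL TNF-alpha added together with compound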
Runt-CBFb FRET: inhibitors of human RUNX1 Runt domain binding to CBFb. 220,000 compounds, 0.46% hits. Cerulean-Runt/Venus-CBFb FRET ratio 530/480, 1 h. inhibition, % at 20 µM. AID 1496. Q01196+Q13951;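 active means inhibition over about 50% at 20 µM in the single-dose screen, limit read from the data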
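test system = Cerulean-tagged RUNX1 Runt domain (FRET donor) fusion protein | reagent = Venus-CBFb binding partner, 100 nM | incubation = protein complex preformed 1 h, compound exposure 1 h, room temperature, dark | detection = FRET fluorescence | read-out basis = loss of energy transfer signal | controls = 5 µM unlabeled CBFb as full-inhibition high control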
Numbers stand for hits; n = inactive; u = inconclusive; x = no result given.

SMILES	Hck Nef HTS	Runt-SMMHC FRET	RanGTP-Impb inh	L929 necroptosis	TNF death inh	Runt-CBFb FRET
CCOc1cc(/C=C/C(=O)c2ccc3c(c2)OCCO3)ccc1OCC(=O)N(C)C	x	x	n	x	x	x
Cc1ccc(S(=O)(=O)N(C)C)cc1NC(=O)c1cc(C(C)(C)C)nn1Cc1ccccc1	n	n	n	n	n	n
C=CCn1c(SCC(=O)Nc2cc(C)on2)nc2sc3c(c2c1=O)CCCC3	n	n	x	n	n	n
Cc1cccc(NC(=O)COc2coc(CN3CCN(c4ccccc4)CC3)cc2=O)c1	x	x	n	x	x	x
CCOc1ccc(C2N(c3ccc(F)cc3)C(=O)C3CCCN32)cc1OC (stereo unspecified)	n	n	21	n	n	n
Cc1csc(Nc2ccccc2)[n+]1-c1ccccc1	n	n	n	n	56	n
COc1cccc(CC2(CO)CCN(Cc3ccc4cccc(F)c4n3)CC2)c1	n	n	n	n	n	n
CCn1c(=O)cc(SCC(=O)Nc2ccc(Cl)cc2)c2ccccc21	n	n	64	n	n	n
Cc1ccc(CSCC(=O)Nc2ccc(F)cc2)cc1	n	n	u	n	n	n
O=C(CSc1nc2[nH]ncc2c(=O)[nH]1)Nc1cccc(Cl)c1	x	x	n	x	x	x
CC1=C(C#N)C(C)C2=C(CC(C)(C)CC2=O)N1 (stereo unspecified)	n	50	n	n	n	n
O=C(CNC(=O)c1ccccc1)NCCc1ccc(O)c(O)c1	x	x	n	x	x	x
COC(=O)Cc1cc(=O)[nH]c(/N=C(\N)Nc2ccc(C(C)C)cc2)n1	n	n	n	n	n	n
Cc1cccn2c(=O)c3cc(C(=O)NC4CCCCC4)c(=N)n(CCN4CCOCC4)c3nc12	n	127.7	112.7	n	n	97.1
Cc1cccc(NC(=O)COc2ccc(/C=C\c3[nH]c(=O)[nH]c(=O)c3[N+](=O)[O-])cc2)c1	62	n	n	n	n	n
O=C(CN1C(=O)c2cccnc2Oc2ccc(Cl)cc21)NC1CCCCC1	x	x	n	x	x	x
COc1ccc(/C(O)=C2/C(=O)C(=O)N(CCN3CCOCC3)C2c2ccccn2)cc1OC (stereo unspecified)	n	n	29	n	n	n
COc1ccc(C(=O)C2CCCN(C(=O)c3n[nH]c4c3CCCC4)C2)cc1OC (stereo unspecified)	n	n	n	n	n	n
N#CC1=C(N)Oc2cc(O)ccc2C1c1cccs1 (stereo unspecified)	n	n	n	n	n	n
CCCCN(C(=O)c1cc(=O)[nH]c2ccccc12)c1c(N)n(CCCC)c(=O)[nH]c1=O	x	x	n	x	x	x
Cc1ccc(NC(=O)CC(NCC2CCCO2)C(=O)O)cc1C (stereo unspecified)	n	n	n	n	n	x
N#CC1=C(N)Oc2cc(N)ccc2C1c1cccc(F)c1 (stereo unspecified)	x	x	38	x	x	x
Cc1nn2c3c(cnc2c1-c1ccccc1)C(=O)CC(C)C3 (stereo unspecified)	n	x	x	n	n	x
Cc1cccc(NCN2C(=O)c3ccncc3C2=O)n1	n	n	19	n	n	n
O=C1c2ccccc2C(=O)N1CCCc1nc2ccccc2c(=O)n1Cc1ccco1	n	n	n	n	n	130
SMILES	Hck Nef HTS	Runt-SMMHC FRET	RanGTP-Impb inh	L929 necroptosis	TNF death inh	Runt-CBFb FRET
Cc1c(NC(=O)Nc2cccc(C(F)(F)F)c2)c(=O)n(-c2ccccc2)n1C	x	x	n	x	x	x
O=c1cc(N2CCN(Cc3ccccc3)CC2)[nH]c(=O)n1Cc1ccc(F)cc1	n	n	41.5	n	n	n
CCN(CC)c1ccc(/C=C/C(=O)C2C(=O)C=C(C)OC2=O)cc1 (stereo unspecified)	n	n	n	n	n	x
CCCn1nc(NS(=O)(=O)c2ccccc2)c2cc3ccccc3nc21	x	n	n	x	x	n
O=C1NC(=Nc2ccccc2)SC1Cc1ccccc1 (stereo unspecified)	n	n	n	n	n	n
CCCC(C(=O)Nc1ccncc1)c1ccccc1 (stereo unspecified)	x	x	n	x	x	x
N#CC(C#N)=C1C=C2C=C(N3CCCCC3)CCC2CC1 (stereo unspecified)	n	77	x	n	n	n
CCn1nc(NC(=O)c2ccccn2)c2cc3cc(C)ccc3nc21	n	82	89	n	n	n
Cc1ccc(NC(=O)CCN2CC(C)OC(C)C2)cc1 (stereo unspecified)	x	x	n	x	x	x
C/C(=N\NC(=O)CC#N)c1cc2ccc(O)cc2oc1=O	n	91.9	n	n	n	n
CCOC(=O)c1c(NC(=O)C2=COCCO2)sc2c1CCN(C(=O)OC)C2	x	x	n	x	x	x
CC1=CC2=NC(=O)/C(=C\c3cn(C)c4ccccc34)C(=N)N2O1	n	87	50	n	n	n
Cn1nc(C(=O)Nc2nc(-c3ccc(F)cc3)cs2)ccc1=O	n	n	n	n	n	n
Cn1c(/C=N/NC(=O)c2ccccc2)nc2ccccc21	n	n	n	n	n	n
CCOC(=O)C1=C(CSc2nc3c(cc2C#N)CN(C)CC3)OC(N)=C(C#N)C1c1ccccc1 (stereo unspecified)	n	103.6	32.0	n	n	n
CCN(CC)S(=O)(=O)c1cccc(NC(=O)COC(=O)c2cccs2)c1	n	n	n	n	n	n
Cc1ccc(-c2cc(C(=O)N3CCN(C(=O)c4ccco4)CC3)[nH]n2)cc1C	x	x	n	x	x	x
Cc1cccc2c1cnn2C(=O)CCC(=O)NCC(C)c1ccccc1 (stereo unspecified)	x	x	n	x	x	x
CSc1ccc(Cc2ccc(Cl)cc2Cl)nn1	n	n	n	n	62.5	n
O=C(/C=C/c1c[nH]c2ccccc12)c1ccccc1	n	n	55.2	n	n	n
Cc1ccc(OCC(=O)Nc2ccc3c(c2)C(=O)NC3=O)c(C)c1	x	x	n	x	x	x
O=C(CN1C(=O)c2ccccc2C1=O)Nc1cccc([N+](=O)[O-])c1	n	n	21.4	n	n	n
CC(=O)N1CC=C2C(C#N)=C(N)C(C#N)(C#N)C(CCc3ccccc3)C2C1 (stereo unspecified)	n	n	n	n	n	n
CCn1c(C)cc2c(c1=O)C(c1ccccc1Br)C(C#N)=C(N)O2 (stereo unspecified)	n	n	48	n	n	n
COC(=O)c1c(C(=O)OC)c2ccccn2c1C(=O)c1ccc([N+](=O)[O-])cc1	x	x	n	x	x	x
SMILES	Hck Nef HTS	Runt-SMMHC FRET	RanGTP-Impb inh	L929 necroptosis	TNF death inh	Runt-CBFb FRET
C=CCO/N=C(/C)c1ccc(Oc2cnccn2)cc1	n	n	n	n	n	n
Cc1c(C(=O)Oc2ccc(-c3cnc4ccccc4n3)cc2)cccc1[N+](=O)[O-]	n	n	n	81	n	n
CCc1c(C)nc2ccc(Br)cc2c1SCCC#N	n	n	n	n	n	n
CCOc1cc(-n2cnnn2)c(OCC)cc1NC(=O)c1cc2ccc(N(CC)CC)cc2oc1=O	n	x	x	n	n	x
CC(=O)N1CCc2c(sc(NC(=O)Cc3ccccc3)c2C#N)C1	x	x	n	x	x	x
CCOc1ccc2nc(NCCCNS(=O)(=O)c3ccccc3)c(C#N)cc2c1	n	61.3	134.0	n	n	80.5
CC1(C(=O)NCc2ccc(Cl)c(Cl)c2)Oc2cccnc2NC1=O (stereo unspecified)	n	n	n	n	n	n
N#Cc1c(-c2cccc(Br)c2)cc(-c2ccco2)[nH]c1=O	n	90	72	n	n	n
